In brackets after ≈: the same amount, converted by molar mass.
How the values were obtained:
[1] = system: A549; assay: Growth inhibition of human A549 cells; assay type: functional
[2] = system: IGROV-1; assay: Growth inhibition of human IGROV1 cells; assay type: functional
[3] = system: DMS-273; assay: Growth inhibition of human DMS273 cells; assay type: functional
[4] = system: NCI-H226; assay: Growth inhibition of human NCI-H226 cells; assay type: functional
[5] = system: ACHN; assay: Growth inhibition of human ACHN cells; assay type: functional
[6] = system: SN12C; assay: Growth inhibition of human SN12C cells; assay type: functional
Outline: (§1)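 Tested at the NCI in its human disease-oriented in vitro screen of 60 tumour cell lines, following the Monks et al. methods. Activity is expressed as GI50, given as log molar values.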

[7] = system: HCT-116; assay: Growth inhibition of human HCT116 cells; assay type: functional
[8] = system: U-251; assay: Growth inhibition of human U251 cells; assay type: functional; outline: as §1
[9] = system: SF-539; assay: Growth inhibition of human SF539 cells; assay type: functional; outline: as §1
[10] = system: SW-620; assay: Growth inhibition of human SW620 cells; assay type: functional; outline: as §1
[11] = system: SR; assay: Growth inhibition of human SR cells; assay type: functional; outline: as §1
[12] = system: SK-MEL-2; assay: Growth inhibition of human SK-MEL-2 cells; assay type: functional; outline: as §1
[13] = system: 786-0; assay: Growth inhibition of human 786-0 cells; assay type: functional
[14] = system: MDA-MB-435; assay: Growth inhibition of human MDA-MB-435 cells; assay type: functional
[15] = system: RXF 393; assay: Growth inhibition of human […] cells; assay type: functional
[16] = Growth inhibition of human RPMI8266 cells; assay type: functional
[17] = system: HT-29; assay: Growth inhibition of human HT29 cells; assay type: functional
[18] = system: CCRF-CEM; assay: Growth inhibition of human CCRF-CEM cells; assay type: functional
[19] = system: NCI-H23; assay: Growth inhibition of human NCI-H23 cells; assay type: functional
[20] = system: BT-549; assay: Growth inhibition of human BT549 cells; assay type: functional
[21] = system: MCF7; assay: Growth inhibition of human MCF7 cells; assay type: functional
[22] = system: NCI-H322M; assay: Growth inhibition of human NCI-H322M cells; assay type: functional
[23] = system: SNB-19; assay: Growth inhibition of human SNB19 cells; assay type: functional; outline: as §1
[24] = system: HCC 2998; assay: Growth inhibition of human HCC2998 cells; assay type: functional
[25] = system: Malme-3M; assay: Growth inhibition of human MALME-3M cells; assay type: functional
[26] = system: KM12; assay: Growth inhibition of human KM12 cells; assay type: functional
[27] = system: HOP-92; assay: Growth inhibition of human HOP92 cells; assay type: functional
[28] = system: SF-295; assay: Growth inhibition of human SF295 cells; assay type: functional; outline: as §1
[29] = system: T47D; assay: Growth inhibition of human T47D cells; assay type: functional; outline: as §1
[30] = Growth inhibition of human OVACR4 cells; assay type: functional
[31] = system: SK-MEL-5; assay: Growth inhibition of human SK-MEL-5 cells; assay type: functional; outline: as §1
[32] = system: PC-3; assay: Growth inhibition of human PC3 cells; assay type: functional
[33] = Growth inhibition of human HL60(TB) cells; assay type: functional, HL-60(TB); settings: HL-60
[34] = system: KM-20L2; assay: Growth inhibition of human KM20L2 cells; assay type: functional
[35] = system: LOX IMVI; assay: Growth inhibition of human LOX IMVI cells; assay type: functional
[36] = system: NCI-H522; assay: Growth inhibition of human NCI-H522 cells; assay type: functional
[37] = system: HCT-15; assay: Growth inhibition of human HCT15 cells; assay type: functional
[38] = system: SK-MEL-28; assay: Growth inhibition of human SK-MEL-28 cells; assay type: functional; outline: as §1
[39] = system: DLD-1; assay: Growth inhibition of human DLD1 cells; assay type: functional
[40] = system: HOP-18; assay: Growth inhibition of human HOP18 cells; assay type: functional
[41] = system: CAKI-1; assay: Growth inhibition of human CAKI1 cells; assay type: functional
[42] = system: NCI-H460; assay: Growth inhibition of human NCI-H460 cells; assay type: functional
[43] = system: K562; assay: Growth inhibition of human K562 cells; assay type: functional
[44] = system: UO-31; assay: Growth inhibition of human UO31 cells; assay type: functional; outline: as §1
[45] = system: SNB-75; assay: Growth inhibition of human SNB75 cells; assay type: functional; outline: as §1
[46] = system: UACC-257; assay: Growth inhibition of human UACC257 cells; assay type: functional; outline: as §1
[47] = system: Hs-578T; assay: Growth inhibition of human HS578T cells; assay type: functional
[48] = system: TK-10; assay: Growth inhibition of human TK10 cells; assay type: functional; outline: as §1
[49] = Growth inhibition of human MCF7/ADR-RES cells; assay type: functional; settings: NCI/ADR-RES
[50] = system: COLO 205; assay: Growth inhibition of human COLO205 cells; assay type: functional
[51] = system: MDA-MB-231; assay: Growth inhibition of human MDA-MB-231 cells; assay type: functional
[52] = system: SF-268; assay: Growth inhibition of human SF268 cells; assay type: functional; outline: as §1
[53] = Growth inhibition of human OVACR5 cells; assay type: functional
[54] = system: M14; assay: Growth inhibition of human M14 cells; assay type: functional
[55] = system: HOP-62; assay: Growth inhibition of human HOP62 cells; assay type: functional
[56] = system: SK-OV-3; assay: Growth inhibition of human SK-OV-3 cells; assay type: functional; outline: as §1
[57] = system: MOLT-4; assay: Growth inhibition of human MOLT4 cells; assay type: functional
[58] = system: UACC-62; assay: Growth inhibition of human UACC62 cells; assay type: functional; outline: as §1
[59] = Growth inhibition of human LXFL529 cells; assay type: functional; settings: LXFL 529
[60] = Growth inhibition of human DMS144 cells; assay type: functional
[61] = Growth inhibition of human […] cells; assay type: functional
[62] = system: EKVX; assay: Growth inhibition of human EKVX cells; assay type: functional
[63] = Growth inhibition of human OVACR8 cells; assay type: functional
[64] = system: M19-MEL; assay: Growth inhibition of human M19-MEL cells; assay type: functional
[65] = system: MDA-N; assay: Growth inhibition of human MDA-N cells; assay type: functional
[66] = system: A498; assay: Growth inhibition of human A498 cells; assay type: functional
[67] = system: DU-145; assay: Growth inhibition of human DU145 cells; assay type: functional
[68] = system: HCT-8; assay: Growth inhibition of human HCT8 cells; assay type: functional; settings: read-out: ED50 (the source's name)
Outline: (§2)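 In-house cytotoxicity assay following an NCI protocol, run on a panel of human tumour lines: KB nasopharyngeal epidermoid carcinoma and HCT-8 ileocecal adenocarcinoma. Potency is reported as ED50 in µg/mL.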

[69] = system: KB; assay: Growth inhibition of human KB cells; assay type: functional; settings: read-out: ED50 (the source's name); outline: as §2
[70] = system: XF498; assay: Growth inhibition of human XF498 cells; assay type: functional; outline: as §1
[71] = read-out: ED50 (the source's name)

## COc1cc(C(=O)O)cc2c1[nH]c1ccccc12 [MUKOEIC ACID]
[1]
  GI50: 25.1 µM
[2]
  GI50: 25.1 µM
[3]
  GI50: 25.1 µM
[4]
  GI50: 25.1 µM
[5]
  GI50: 25.1 µM
[6]
  GI50: 25.1 µM
[7]
  GI50: 25.1 µM
[8]
  GI50: 25.1 µM
[9]
  GI50: 25.1 µM
[10]
  GI50: 25.1 µM
[11]
  GI50: 25.1 µM
[12]
  GI50: 25.1 µM
[13]
  GI50: 25.1 µM
[14]
  GI50: 25.1 µM
[15]
  GI50: 25.1 µM
[16]
  GI50: 25.1 µM
[17]
  GI50: 25.1 µM
[18]
  GI50: 25.1 µM
[19]
  GI50: 25.1 µM
[20]
  GI50: 25.1 µM
[21]
  GI50: 25.1 µM
[22]
  GI50: 25.1 µM
[23]
  GI50: 25.1 µM
[24]
  GI50: 25.1 µM
[25]
  GI50: 25.1 µM
[26]
  GI50: 25.1 µM
[27]
  GI50: 25.1 µM
[28]
  GI50: 25.1 µM
[29]
  GI50: 25.1 µM
[30]
  GI50: 25.1 µM
[31]
  GI50: 25.1 µM
[32]
  GI50: 25.1 µM
[33]
  GI50: 25.1 µM
[34]
  GI50: 25.1 µM
[35]
  GI50: 25.1 µM
[36]
  GI50: 25.1 µM
[37]
  GI50: 25.1 µM
[38]
  GI50: 25.1 µM
[39]
  GI50: 25.1 µM
[40]
  GI50: 25.1 µM
[41]
  GI50: 25.1 µM
[42]
  GI50: 25.1 µM
[43]
  GI50: 25.1 µM
[44]
  GI50: 25.1 µM
[45]
  GI50: 25.1 µM
[46]
  GI50: 25.1 µM
[47]
  GI50: 25.1 µM
[48]
  GI50: 25.1 µM
[49]
  GI50: 25.1 µM
[50]
  GI50: 25.1 µM
[51]
  GI50: 25.1 µM
[52]
  GI50: 25.1 µM
[53]
  GI50: 25.1 µM
[54]
  GI50: 25.1 µM
[55]
  GI50: 25.1 µM
[56]
  GI50: 25.1 µM
[57]
  GI50: 25.1 µM
[58]
  GI50: 25.1 µM
[59]
  GI50: 25.1 µM
[60]
  GI50: 25.1 µM
[61]
  GI50: 25.1 µM
[62]
  GI50: 25.1 µM
[63]
  GI50: 25.1 µM
[64]
  GI50: 25.1 µM
[65]
  GI50: 25.1 µM
[66]
  GI50: 25.1 µM
[67]
  GI50: 25.1 µM

## CC1=CC(=O)c2[nH]c3ccccc3c2C1=O [MURRAYAQUINONE A]
[68]
  EC50: 5.5 µg/mL (≈ 26 µM)
[1]
  GI50: 25.1 µM
[2]
  GI50: 6.61 µM
[3]
  GI50: 4.27 µM
[69]
  EC50: 5.18 µg/mL (≈ 24.5 µM)
[4]
  GI50: 6.61 µM
[5]
  GI50: 4.17 µM
[6]
  GI50: 4.57 µM
[7]
  GI50: 4.47 µM
[8]
  GI50: 15.5 µM
[9]
  GI50: 4.27 µM
[10]
  GI50: 3.98 µM
[11]
  GI50: 5.75 µM
[12]
  GI50: 5.37 µM
[13]
  GI50: 4.27 µM
[15]
  GI50: 3.47 µM
[16]
  GI50: 5.89 µM
[17]
  GI50: 17.8 µM
[18]
  GI50: 3.31 µM
[22]
  GI50: 25.1 µM
[23]
  GI50: 25.1 µM
[24]
  GI50: 7.08 µM
[25]
  GI50: 4.9 µM
[26]
  GI50: 4.37 µM
[27]
  GI50: 3.98 µM
[28]
  GI50: 4.37 µM
[30]
  GI50: 4.17 µM
[31]
  GI50: 4.27 µM
[31]; [71]
  EC50: 2.58 µg/mL (≈ 12.2 µM)
[33]
  GI50: 4.07 µM
[34]
  GI50: 25.1 µM
[36]
  GI50: 3.8 µM
[37]
  GI50: 4.17 µM
[38]
  GI50: 4.47 µM
[39]
  GI50: 5.01 µM
[40]
  GI50: 3.39 µM
[41]
  GI50: 14.5 µM
[42]
  GI50: 8.13 µM
[43]
  GI50: 5.62 µM
[70]
  GI50: 4.37 µM
[44]
  GI50: 3.98 µM
[45]
  GI50: 4.37 µM
[46]
  GI50: 4.57 µM
[48]
  GI50: 5.01 µM
[50]
  GI50: 4.07 µM
[50]; [71]
  EC50: 3.85 µg/mL (≈ 18.2 µM)
[52]
  GI50: 4.37 µM
[53]
  GI50: 5.37 µM
[54]
  GI50: 4.17 µM
[55]
  GI50: 25.1 µM
[56]
  GI50: 20.9 µM
[57]
  GI50: 5.37 µM
[58]
  GI50: 4.17 µM
[59]
  GI50: 4.27 µM
[60]
  GI50: 4.27 µM
[61]
  GI50: 4.57 µM
[62]
  GI50: 4.07 µM
[63]
  GI50: 3.98 µM
